Compound activity: PubChem, several laboratories
Shown are actives, neighbours in structure and some others; about 2.1% of the full set was active somewhere.
FID counter: counter-screen for HCV NS3 helicase inhibitors: DNA intercalator displacement | hit rate 0.17% among 290,000 | inhibition, % at 7.9 µM | DNA fluorescent intercalator displacement, fluorescence; in the data active = inhibition above about 37%;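 note: higher means more ethidium bromide displaced from hairpin DNA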
UBC9 SUMO inh: SUMOylation inhibition; hit rate 0.36% among 290,000; HTRF SUMOylation assay, SAE1/SAE2 + UBC9, in vitro; AID 2006; inhibition, % at 35 µM; in the data active = inhibition above about 50%, passing the limit was not always enough
Target sequence (P63279 whole entry, looked up): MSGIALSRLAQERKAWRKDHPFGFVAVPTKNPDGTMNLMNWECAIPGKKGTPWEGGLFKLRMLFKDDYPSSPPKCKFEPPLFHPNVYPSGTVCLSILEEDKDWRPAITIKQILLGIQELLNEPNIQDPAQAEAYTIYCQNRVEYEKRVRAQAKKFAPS
NS3 helicase inh: inhibitors of Hepatitis C virus NS3 helicase | hit rate 0.56% among 290,000 | inhibition, % at 10.9 µM | NS3 helicase DNA unwinding, Cy5 molecular beacon fluorescence;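 active = inhibition above the mean of all tested compounds plus 3 SD, set per campaign, cut at about 35% in these data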
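test system = hepatitis C virus NS3 helicase domain fragment enzyme | reagent = annealed dual-labelled DNA beacon duplex, ATP-started | times = 1 h at 25 °C | detection = Cy5 fluorescence, 0 and 60 min reads | read-out basis = percent inhibition from t60/t0 fluorescence ratio | control set = DMSO and thioflavine S | replication = one well per compound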
VIM-2 inh: inhibitors of Pseudomonas aeruginosa VIM-2 metallo-beta-lactamase; purified VIM-2, nitrocefin hydrolysis, epi-absorbance fluorescence; hit rate 0.89% among 290,000; inhibition, % at 5.6 µM;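 active = inhibition above the mean of all tested compounds plus 3 SD, cutoff set per screening run, cut at about 7.5% in these data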;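 note: red hydrolysis product quenches plate fluorescence so inhibitors raise well fluorescence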
IMP-1 inh: inhibitors of Pseudomonas aeruginosa IMP-1 metallo-beta-lactamase | hit rate 0.45% among 290,000 | inhibition, % at 5.6 µM | purified IMP-1, nitrocefin hydrolysis, epi-absorbance fluorescence | AID 1556;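 active = inhibition above the mean plus 3 SD of all compounds in the same screening run, cut at about 4.5% in these data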
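assay system = purified recombinant IMP-1 metallo-beta-lactamase enzyme | schedule = 15 min preincubation plus 25 min reaction at 25 °C | signal = Epi-absorbance fluorescence, 480 nm excitation, 530 nm emission | read-out basis = percent inhibition from optical density relative to buffer-blank wells | controls = IMP-1 with DMSO as 0%, enzyme-free DMSO as 100%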
Hits are given with their value; n = inactive; x = not tested or not shown; ! = a repeat was not active.

SMILES | FID counter | UBC9 SUMO inh | NS3 helicase inh | VIM-2 inh | IMP-1 inh
CNC(C)C#Cc1ccc2oc3cccc(OC)c3c(=O)c2c1 (stereo not given) | n | n | n | 8.3 | n
Cc1cc2cc(CN(Cc3cccs3)C(=S)NCc3ccco3)c(=O)[nH]c2cc1C | n | n | n | 8.6 | n
CCC[n+]1c2ccccc2cc2ccccc21 | 38 | n | n | n | n
COc1cc(CNCc2ccccn2)ccc1OCc1c(Cl)cccc1Cl | n | n | n | n | n
COc1ccc(OCC(=O)Nc2c(C(=O)N(CCN(C)C)Cc3ccco3)oc3ccccc23)cc1 | 41.3 | n | n | n | n
CCCNC(=O)COC(=O)c1ccc(Cl)c(S(=O)(=O)N2CCCC2)c1 | n | n | n | n | n
COC(=O)c1c(NC(=O)C(=O)N2CCOCC2)sc2c1CCC2 | n | n | n | 11 | n
O=c1c2cc(Cl)ccc2oc2nc3n(c(=O)c12)CCCS3 | n | n | n | 9.7 | n
O=C(CCC(=O)c1cccs1)c1cccs1 | n | n | n | n | 4.6
COc1ccc(C(=O)C[n+]2cc(-c3ccc(OC)cc3)n3c2CCCC3)cc1 | n | n | n | n | n
Cc1ccc(/C=C2\Oc3c(ccc(O)c3CN3CCN(C)CC3)C2=O)cc1 | n | n | n | 9.5 | n
O=C(c1ccc(-n2cccc2)cc1)N1CCN(Cc2ccccc2)CC1 | n | n | n | n | n
O=C(NN1C(=O)/C(=C/C=C/c2ccco2)SC1=S)c1ccccc1O | n | 79 | n | n | n
Cc1cc(Nc2ccc(C)c(C)c2)c2ccccc2n1 | n | n | n | 8.6 | n
Cc1ccc2c(c1)c1ncnc(N3CCOCC3)c1n2C | n | n | n | 7.7 | n
CCN1CCN(c2ccc(NC(=O)c3ccc4c(c3)[nH]c(=O)n4Cc3ccc(OC)cc3)cc2)CC1 | n | n | n | 11 | n
Cc1ccc(NC(=O)CCCN2C(=O)/C(=C/C=C/c3ccccc3)SC2=S)cc1 | n | n | n | n | 7.2
O=c1nc2s/c(=C\c3ccc(-c4ccccc4[N+](=O)[O-])o3)c(=O)n2nc1-c1ccccc1 | n | n | 43 | n | n
Cc1oc2c(c(C)cc3oc(=O)c(CC(=O)NCCC(=O)O)c(C)c32)c1C | n | n | n | n | n
COCCCn1c(C(=O)NCCN2CCOCC2)cc2c(=O)n3cccc(C)c3nc21 | n | n | n | 9.4 | n
Cc1cccn2c(=O)c3cc(C(=O)NC4CCCC4)c(=N)n(Cc4ccc(F)cc4)c3nc12 | n | n | n | n | n
O=C(NCCCN1CCCCC1)c1ccc2c(c1)NC(=O)c1ccccc1S2 | n | n | n | n | n
O=C(c1ccsc1)N1CCCC(N2CCOCC2)C1 (stereo not given) | n | n | n | n | n
COc1cccc(C(=O)NCCCN2CCN(CCCNC(=O)c3cccc(OC)c3)CC2)c1 | n | n | n | n | n
COc1cccc(NC(=O)Cn2c3ccc(F)cc3c3nc4n(c(=O)c32)CCCS4)c1 | n | x | n | n | 6.5
SMILES | FID counter | UBC9 SUMO inh | NS3 helicase inh | VIM-2 inh | IMP-1 inh
Cc1c(Cl)cccc1-c1ccc(CNCc2ccccn2)o1 | n | n | n | 7.9 | n
COc1ccc(CN2C(=O)c3ccc(C(=O)O)cc3C2=O)cc1 | n | n | n | n | n
Cc1ccc(-c2c[n+](CC(=O)Nc3nc(-c4ccc(F)cc4)cs3)c3n2CCC3)cc1 | 44.4 | n | n | n | n
Cc1ccc(Cn2nnc3c(=O)[nH]c(C4CCN(S(=O)(=O)c5ccc(F)cc5)CC4)nc32)cc1 | n | n | n | n | 18
COCC(=O)N1CCC(n2nccc2NC(=O)CCOc2ccccc2)CC1 | n | n | n | n | n
CCN(CC)S(=O)(=O)c1ccc(OC)c(NC(=O)C(Cc2ccccc2)N2C(=O)c3ccccc3C2=O)c1 (stereo not given) | n | n | n | n | n
Cc1ccc(C(=O)Cn2ncsc2=N)cc1 | n | n | n | n | 25.0
O=C(CCN1C(=O)/C(=C\C=C\c2ccccc2)SC1=S)Nc1ccccc1C(=O)O | n | n | n | n | 8.1
Cc1ccccc1OCc1n[nH]c(=S)n1-c1cccc(Cl)c1 | n | n | n | n | n
O=S(=O)(Nc1c(S(=O)(=O)c2ccccc2)c2nc3ccccc3nc2n1C1CCCCC1)c1ccccc1 | n | 98.9 | n | n | n
COc1cccc(/C=C2/Sc3ccc(C(=O)NCCN4CCCC4)cc3NC2=O)c1 | n | n | n | 11 | n
CC12CCC(C(=O)NC3CCCCC3)([C@H](Br)C1=O)C2(C)C (stereo not given in full) | n | n | n | n | n
COc1ccccc1-c1noc2ncnc(Nc3cccc(C)c3C)c12 | n | n | n | n | n
CO[C@H]1C=CO[C@@]2(C)Oc3c(C)c(O)c4c(O)c(c(C=NN5CCN(C)CC5)c(O)c4c3C2=O)NC(=O)C(C)=CC=C[C@H](C)[C@H](O)[C@@H](C)[C@@H](O)[C@@H](C)[C@H](OC(C)=O)[C@@H]1C | n | n | n | n | n
Cc1ccc(C(=O)C[n+]2cc(-c3ccc(C)cc3)n3c2CCCCC3)cc1 | 38.9 | n | n | n | n
CCOC(=O)Cc1nnc(NC(=O)CCc2ccccc2)s1 | n | n | n | n | n
O=c1cc(-c2cc3ccccc3o2)c2cc(O)ccc2o1 | n | n | n | n | n
NC(=O)c1nsc(C(=O)N(Cc2cccnc2)C(C(=O)NCc2ccc(F)cc2)c2ccc(O)cc2)c1N (stereo not given) | n | n | n | n | n
Cn1c(-c2ccccc2)c(C(=O)CCl)c2ccccc21 | n | n | n | n | n
COc1ccc(Nc2ccc(OC)cc2)cc1 | n | 56 | n | n | n
O=C(Cc1cc(=O)[nH][nH]1)N/N=C/c1c(Cl)cccc1Cl | n | n | n | n | 7.5!
CCc1nc(SCC(=O)O)c2c3c(sc2n1)COC(C)(C)C3 | n | n | n | 8.1 | n
COc1cc2c(cc1OC)/C(=C/C(=O)c1ccccc1F)NCC2 | n | n | n | n | n
C=CCn1c(NS(=O)(=O)c2ccccc2)c(S(=O)(=O)c2ccc(C)cc2)c2nc3ccccc3nc21 | n | x | n | n | n
Cn1nc(-c2ccc(C(=O)N3CCN(Cc4ccccc4)CC3)cc2)c2ccccc2c1=O | n | n | n | 10.9 | n
SMILES | FID counter | UBC9 SUMO inh | NS3 helicase inh | VIM-2 inh | IMP-1 inh
O=c1[nH]c2ccccc2cc1CN(CC1CCCO1)S(=O)(=O)c1ccc(Cl)cc1 (stereo not given) | n | n | n | n | n
O=C(O)c1cccc(-n2cccc2/C=C2/SC(=O)N(CC(=O)N3CCCC3)C2=O)c1 | n | n | n | n | n
COCCCn1c(C(=O)N2CCOCC2)cc2c(=O)n3ccccc3nc21 | n | 52 | n | n | 42
c1ccc2c(c1)OC(CCCN1CCCCC1)c1ccccc1S2 (stereo not given) | 38 | n | n | n | n
CC(C)(C)[C@@H]1CCC(=O)N(CC[C@H](N=[N+]=[N-])c2ccccc2)CC1 | n | n | n | n | n
O=C(c1cccnc1)N1CCC(Oc2ccc(C(=O)N3CCCC(O)C3)cc2)CC1 (stereo not given) | n | n | n | n | n
O=C(NCCCSc1ccccc1)c1cc(Br)ccc1O | n | n | n | n | n
Cn1cc(S(=O)(=O)N2CCOCC2)cc1C(=O)Nc1cccc(Cl)c1 | n | n | n | n | n
C=CCNC(=O)N1CCC(c2nc3ccccc3s2)CC1 | n | n | n | n | n
Cc1ccc(NC(=O)Cn2c([N+](=O)[O-])cnc2C)cc1Cl | n | n | n | n | n
Fc1ccccc1NC(=S)Nc1cccc2cnccc12 | n | 98.0 | n | n | n
